Values after ≈ are worked out from the molar mass of the structure shown. Active and inactive are the calls of the source. The rule behind the calls is not given here.
Tests used:
[1] = Plasma concentration in ICR mouse at 10 mg/kg, po administered via gavage and measured after 10 to 1440 mins by LC/MS/MS analysis; type: ADME, organism-based; conditions: in vivo, time 10-1440 min
Procedure, shortened: (§1)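 Male ICR mice, 10 mg/kg single oral gavage; n = 3 mice per time point, 8 time points from 10 to 1440 min. Plasma taken by cardiac puncture and mixed with buffer containing oxybutynin internal standard. Samples diluted with acetonitrile, then LC/MS/MS on C18 with acetonitrile/water–formic acid mobile phases in MRM mode. Concentration read off a standard curve.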

[2] = Aqueous solubility of compound in pH 7.4 PBS measured at 24 hrs by HPLC analysis; type: physicochemical; conditions: buffer, pH 7.4, 24 h
Procedure, shortened: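 HPLC principal-peak area of the buffer sample compared with a 200 μM calibration standard in methanol/water 60/40.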

Enterococcus faecium [3] = assay: Antibacterial activity against Enterococcus faecium HM965 incubated for 18 to 20 hrs under aerobic condition by CLSI protocol based broth microdilution assay; type: functional; conditions: time hrs 18-20
Procedure, shortened: (§2)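 Broth microdilution per CLSI. Strains grown aerobically overnight on trypticase soy agar at 37 °C. Inoculum set to 0.5 McFarland, diluted in trypticase soy broth to about 5 × 10⁵ CFU/mL. Agents serially diluted, plates incubated aerobically at 37 °C for 18–20 h. MIC is the lowest concentration with no visible growth. Compound stocks 10 mg/mL in DMSO.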

Enterococcus faecalis [4] = assay: Antibacterial activity against Enterococcus faecalis HM-334 incubated for 18 to 20 hrs under aerobic condition by CLSI protocol based broth microdilution assay; type: functional; conditions: time hrs 18-20; procedure, shortened: as §2
Enterococcus faecium [5] = assay: Bacteriostatic activity against Enterococcus faecium ATCC 700221 assessed as reduction in bacterial burden at 5 times MIC preincubated for 24 hrs followed by replating on soya agar plates and measured after 16 hrs by time-kill assay; type: functional, organism-based
Procedure, shortened: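 E. faecium ATCC 700221 overnight culture diluted in trypticase soy broth to 3.5 × 10⁶ CFU/mL. […] Samples taken at 2, 4, 6, 8, 12 and 24 h, diluted in PBS and plated on trypticase soy agar. Colonies counted after 16 h at 37 °C. Detection limit 100 CFU/mL. Two-way ANOVA with Dunnett's test.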

Enterococcus faecium [6] = assay: Antibacterial activity against Enterococcus faecium NR-32052 incubated for 18 to 20 hrs under aerobic condition by CLSI protocol based broth microdilution assay; type: functional; conditions: time hrs 18-20; procedure, shortened: as §2
[7] = Apparent permeability across basolateral to apical side in human Caco2 cells; type: ADME, cell-based; conditions: caco-2
Procedure, shortened: (§3)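 Bi-directional Caco-2 monolayer permeability, run at Eurofins: donor at pH 6.5, receiver at pH 7.4, both A→B and B→A. Papp derived from receiver concentration at the end point, incubation time, monolayer area and mid-point donor concentration. Concentrations taken as peak areas.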

Caco-2 = assay: Cytotoxicity against human Caco2 cells at 128 ug/ml incubated for 2 hrs by MTS assay; type: cell-based; conditions: caco-2, 2 h, dose 128 µg/ml
Procedure, shortened: (§4)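 Caco-2 cells maintained in DMEM with 10% FBS, non-essential amino acids and penicillin-streptomycin at 37 °C, 5% CO₂. Compound exposure for 2 h in serum-free medium at several concentrations; DMSO-matched controls. Viability expressed relative to DMSO controls (mean ± SD), and CC₅₀ derived.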

[8] = Cytotoxicity against human Caco2 cells incubated for 2 hrs by MTS assay; type: cell-based; conditions: Caco-2 cells; procedure, shortened: as §4
[9] = Half life in human liver microsomes after 60 mins; type: ADME, Microsome; conditions: 1 h
[10] = Metabolic stability in human liver microsomes assessed as compound remaining measured after 60 mins; type: ADME, Microsome; conditions: 1 h
Procedure, shortened: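 Human liver microsomes at 0.1 mg/mL, 37 °C. Percent parent remaining at 60 min, mean of 2 replicates.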

Enterococcus faecalis [11] = assay: Antibacterial activity against Enterococcus faecalis NR-31975 incubated for 18 to 20 hrs under aerobic condition by CLSI protocol based broth microdilution assay; type: functional, organism-based; conditions: time hrs 18-20; procedure, shortened: as §2
Enterococcus faecium [12] = assay: Antibacterial activity against Enterococcus faecium HM968 incubated for 18 to 20 hrs under aerobic condition by CLSI protocol based broth microdilution assay; type: functional; conditions: time hrs 18-20; procedure, shortened: as §2
[13] = Cmax in ICR mouse at 10 mg/kg, po administered via gavage and measured after 30 mins by LC/MS/MS analysis; type: ADME, organism-based; parameters: route oral, dose 10 mg/kg, time 10-1440; conditions: in vivo, 0.5 h; procedure, shortened: as §1
Enterococcus faecium [14] = assay: Antibacterial activity against Enterococcus faecium NR-28978 incubated for 18 to 20 hrs under aerobic condition by CLSI protocol based broth microdilution assay; type: functional; conditions: time hrs 18-20; procedure, shortened: as §2
[15] = Tmax in ICR mouse at 10 mg/kg, po administered via gavage and measured after 10 to 1440 mins by LC/MS/MS analysis; type: ADME, organism-based; conditions: in vivo, time 10-1440 min; procedure, shortened: as §1
Enterococcus faecium [16] = assay: Antibacterial activity against Enterococcus faecium NR-31971 incubated for 18 to 20 hrs under aerobic condition by CLSI protocol based broth microdilution assay; type: functional; conditions: time hrs 18-20; procedure, shortened: as §2
Enterococcus faecalis [17] = assay: Antibacterial activity against Enterococcus faecalis HM-335 incubated for 18 to 20 hrs under aerobic condition by CLSI protocol based broth microdilution assay; type: functional; conditions: time hrs 18-20; procedure, shortened: as §2
[18] = MRT in ICR mouse at 10 mg/kg, po administered via gavage and measured after 10 to 1440 mins by LC/MS/MS analysis; type: ADME, organism-based; conditions: in vivo, time 10-1440 min; procedure, shortened: as §1
Enterococcus faecalis [19] = assay: Antibacterial activity against Enterococcus faecalis NR-31970 incubated for 18 to 20 hrs under aerobic condition by CLSI protocol based broth microdilution assay; type: functional, organism-based; conditions: time hrs 18-20; procedure, shortened: as §2
[20] = Dose normalized AUC in ICR mouse at 10 mg/kg, po administered via gavage and measured after 10 to 1440 mins by LC/MS/MS analysis; type: ADME, organism-based; conditions: in vivo, time 10-1440 min; procedure, shortened: as §1
Enterococcus faecium [21] = assay: Inhibition of carbonic anhydrase in Enterococcus faecium ATCC 700221 assessed as antibacterial activity incubated for 18 to 20 hrs in presence of ambient air by CLSI protocol based broth microdilution assay; conditions: time hrs 18-20
Procedure, shortened: (§5)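 CLSI broth microdilution: inoculum about 5 × 10⁵ CFU/mL in trypticase soy broth with serial dilutions of agents. Paired plates incubated at 37 °C for 18–20 h, one set in ambient air ("normal"), the other under 5% CO₂. MIC is the lowest concentration completely inhibiting visible growth.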

Enterococcus faecium [22] = assay: Inhibition of carbonic anhydrase in Enterococcus faecium ATCC 700221 assessed as antibacterial activity incubated for 18 to 20 hrs in presence of 5% CO2 by CLSI protocol based broth microdilution assay; conditions: time hrs 18-20; procedure, shortened: as §5
Enterococcus faecium [23] = assay: Antibacterial activity against Enterococcus faecium NR-31914 incubated for 18 to 20 hrs under aerobic condition by CLSI protocol based broth microdilution assay; type: functional; conditions: time hrs 18-20; procedure, shortened: as §2
Enterococcus faecium [24] = assay: Antibacterial activity against Enterococcus faecium NR-31903 incubated for 18 to 20 hrs under aerobic condition by CLSI protocol based broth microdilution assay; type: functional; conditions: time hrs 18-20; procedure, shortened: as §2
[25] = Apparent permeability across apical to basolateral side in human Caco2 cells; type: ADME, cell-based; conditions: caco-2; procedure, shortened: as §3
Enterococcus faecium [26] = assay: Antibacterial activity against Enterococcus faecium NR-31916 incubated for 18 to 20 hrs under aerobic condition by CLSI protocol based broth microdilution assay; type: functional; conditions: time hrs 18-20; procedure, shortened: as §2
Enterococcus faecium [27] = assay: Antibacterial activity against Enterococcus faecium NR-31972 incubated for 18 to 20 hrs under aerobic condition by CLSI protocol based broth microdilution assay; type: functional; conditions: time hrs 18-20; procedure, shortened: as §2
[28] = Drug excretion in ICR mouse at 10 mg/kg, po administered via gavage and measured after 1440 mins by LC/MS/MS analysis; type: ADME, organism-based; conditions: in vivo, read-out: Drug excretion
[29] = AUC(0 to infinity) in ICR mouse at 10 mg/kg, po administered via gavage and measured after 10 to 1440 mins by LC/MS/MS analysis; type: ADME, organism-based; parameters: route oral, dose 10 mg/kg, time 10-1440; conditions: in vivo; procedure, shortened: as §1
Enterococcus faecium [30] = assay: Antibacterial activity against Enterococcus faecium NR-32065 incubated for 18 to 20 hrs under aerobic condition by CLSI protocol based broth microdilution assay; type: functional; conditions: time hrs 18-20; procedure, shortened: as §2

NS(=O)(=O)c1nnc(NC(=O)CCC2CCCCC2)s1
Cp [1]: 0.184 µg/mL | solubility [2]: 32.8 µM (≈ 10.4 µg/mL) | MIC (Enterococcus faecium [3]): 0.007 mg/L (≈ 0.022 µM) | MIC (Enterococcus faecalis [4]): 0.007 mg/L (≈ 0.022 µM) | Activity (Enterococcus faecium [5]): Active | MIC (Enterococcus faecium [6]): 0.015 mg/L (≈ 0.0471 µM) | Papp [7]: 14.1 10^-6 cm/s | Activity (Caco-2): Non-Toxic | CC50 at 2 h [8]: > 128 mg/L | t1/2 [9]: 1.23 h | Stabilty [10]: 62% | Activity (Enterococcus faecalis [11]): Active | MIC (Enterococcus faecium [12]): 0.03 mg/L (≈ 0.0942 µM) | Cmax [13]: 0.456 µg/mL | MIC (Enterococcus faecium [14]): 0.06 mg/L (≈ 0.188 µM) | Tmax [15]: 0.5 h | MIC (Enterococcus faecium [16]): 0.007 mg/L (≈ 0.022 µM) | MIC (Enterococcus faecalis [17]): 0.03 mg/L (≈ 0.0942 µM) | MRT [18]: 1.35 h | Activity (Enterococcus faecalis [19]): Active | AUC/dose [20]: 56 kg·ng·h/mL/mg | inhibition (Enterococcus faecium [21]): Active | inhibition (Enterococcus faecium [22]): inactive | MIC (Enterococcus faecium [23]): 0.03 mg/L (≈ 0.0942 µM) | MIC (Enterococcus faecium [24]): 0.015 mg/L (≈ 0.0471 µM) | Papp [25]: 6.5 10^-6 cm/s | MIC (Enterococcus faecium [26]): 0.03 mg/L (≈ 0.0942 µM) | MIC (Enterococcus faecium [27]): 0.015 mg/L (≈ 0.0471 µM) | dose excreted at 24 h [28]: 100% | AUC(0-inf) [29]: 0.562 µg·h/mL | MIC (Enterococcus faecium [30]): 0.015 mg/L (≈ 0.0471 µM)
